Measured values reported in ChEMBL document CHEMBL4251665, “Ca2+-Signal Transduction Inhibitors, Kujiol A and Kujigamberol B, Isolated from Kuji Amber Using a Mutant Yeast” (J Nat Prod, 2018).
pIC50: −log10 of the molar value. The source made the active and inactive calls. The rule behind the calls is not given here.

Columns and labels:
WI-38 = assay: Cytotoxicity against human WI38 cells after 48 hrs by MTT assay; type: cell-based; details: WI-38, 48 h
In short: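 WI-38 human diploid lung fibroblasts cultured in DMEM at 5 × 10^3 cells/well, then tested for cytotoxicity.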

Saccharomyces cerevisiae = assay: Inhibition of calcium signal transduction pathway in Saccharomyces cerevisiae YNS17 assessed as growth restoration; type: functional, organism-based
In short: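 Mutant S. cerevisiae YNS17 plate assay. Samples dissolved in MeOH and spotted on plates; growth-restored zones scored over 0.5 to 0.13 μg/spot. Positive control: FK506 at 2.5 ng/spot.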

[1] = target: T1, Glycogen synthase kinase-3 beta (Homo sapiens, UniProt P49841); assay: Inhibition of human GSK-3beta using peptide substrate
Homo sapiens [2] = species: Homo sapiens; assay: Inhibition of calcineurin (unknown origin) using DLDVPIPGRFDRRVpSVAAE as substrate by malachite green based colorimetric method
HL-60 = assay: Cytotoxicity against human HL60 cells after 48 hrs by MTT assay; type: cell-based; details: HL-60, 48 h
In short: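 HL60 cells grown in RPMI 1640 with 10% heat-inactivated FBS and penicillin (50 units/mL)–streptomycin (50 μg/mL). Exposed to samples for 48 h at 37 °C, humidified, 5% CO2. Viability read by MTT assay; IC50 derived.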

Homo sapiens [3] = species: Homo sapiens; assay: Inhibition of calcineurin (unknown origin) at 200 uM using DLDVPIPGRFDRRVpSVAAE as substrate by malachite green based colorimetric method
[4] = target: T1, Glycogen synthase kinase-3 beta; assay: Inhibition of human GSK-3beta at 200 uM using peptide substrate
Target sequence in this assay (P49841 whole entry, looked up): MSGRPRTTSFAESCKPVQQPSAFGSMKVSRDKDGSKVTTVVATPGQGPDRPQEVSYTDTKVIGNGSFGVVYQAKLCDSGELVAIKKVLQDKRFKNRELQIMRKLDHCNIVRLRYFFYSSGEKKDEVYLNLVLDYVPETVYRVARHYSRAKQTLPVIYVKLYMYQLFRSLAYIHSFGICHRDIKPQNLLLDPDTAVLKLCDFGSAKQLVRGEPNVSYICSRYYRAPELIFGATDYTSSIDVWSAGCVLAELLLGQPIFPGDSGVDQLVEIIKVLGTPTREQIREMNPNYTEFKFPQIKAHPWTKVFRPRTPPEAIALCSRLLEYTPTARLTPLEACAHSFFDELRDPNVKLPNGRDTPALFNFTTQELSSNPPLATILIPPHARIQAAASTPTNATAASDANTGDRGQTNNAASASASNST

pIC50 [1]	inhibition [1]	inhibition (Homo sapiens [2])	inhibition (Homo sapiens [3])	inhibition [4]	Compound	pIC50 (WI-38)	inhibition (Saccharomyces cerevisiae)	pIC50 (HL-60)
3.75	Dose-dependent effect	Dose-dependent effect	–	–	Cc1ccc2c(c1)CC[C@H]1[C@@](C)(CO)CCC[C@]21C	< 4.30	Dose-dependent effect	5.15
–	–	–	inactive	inactive	Cc1ccc2c(c1CCC(C)(C)O)CCCC2(C)C	< 4.30	Dose-dependent effect	4.38
–	–	–	–	–	Cc1ccc2c(c1CCC(C)C)CCC[C@]2(C)CO [KUJIGAMBEROL]	< 4.30	–	–
